Laboratory results from ChEMBL document CHEMBL4130456 (ACS Med Chem Lett, 2017).
In brackets after ≈: the same amount, converted by molar mass. Activity calls are given as the source filed them. No cut-off for these calls is given here.

Tests used:
[1] = molecular target: Phosphatidylinositol 4,5-bisphosphate 3-kinase catalytic subunit gamma isoform (Mus musculus, UniProt Q9JHG7); assay: Inhibition of PI3Kgamma in C57/Bl6 mouse BMMC assessed as reduction in adenosine stimulated ATK phosphorylation at ser473 residue pretreated for 30 mins followed by adenosine addition measured after 3 minutes; type: cell-based
[2] = molecular target: Phosphatidylinositol 3-kinase catalytic subunit type 3 (Homo sapiens, UniProt Q8NEB9); assay: Inhibition of Vps34 (unknown origin) using phosphatidyl inositol/n-Octyl-glucoside as substrate measured after 30 mins by KinaseGlo assay
Mus musculus [3] = assay: Toxicity in mouse assessed as effect on insulin homeostasis up to 100 mg/kg, po bid; type: organism-based; conditions: in vivo
[4] = molecular target: T1, Phosphatidylinositol 4,5-bisphosphate 3-kinase catalytic subunit alpha isoform (Homo sapiens, UniProt P42336); assay: Inhibition of recombinant PI3Kalpha (unknown origin) using phosphatidyl inositol/n-Octyl-glucoside as substrate measured after 30 mins by KinaseGlo assay
[5] = molecular target: T2, Phosphatidylinositol 4,5-bisphosphate 3-kinase catalytic subunit beta isoform (Homo sapiens, UniProt P42338); assay: Inhibition of recombinant PI3Kbeta (unknown origin) using phosphatidyl inositol/n-Octyl-glucoside as substrate measured after 60 mins by KinaseGlo assay
[6] = molecular target: T1, Phosphatidylinositol 4,5-bisphosphate 3-kinase catalytic subunit alpha isoform; assay: Inhibition of recombinant human myristoylated PI3Kalpha catalytic domain expressed in Rat1 cells assessed as reduction in Akt phosphorylation at […] residue after 1 hr by alpha screen Surefire assay; type: cell-based
[7] = molecular target: T2, Phosphatidylinositol 4,5-bisphosphate 3-kinase catalytic subunit beta isoform; assay: Inhibition of recombinant human myristoylated PI3Kbeta catalytic domain expressed in Rat1 cells assessed as reduction in Akt phosphorylation at […] residue after 1 hr by alpha screen Surefire assay; type: cell-based
Cynomolgus monkey [8] = assay: Ex-vivo inhibition of PI3Kdelta in po dosed cynomolgus monkey assessed as reduction in anti-IgM-induced AKT phosphorylation at ser473 residue in whole blood pretreated up to 24 hrs followed by anti-IgM stimulation after 20 mins by flow cytometric analysis; type: functional, organism-based; conditions: Macaca fascicularis
[9] = molecular target: DNA-dependent protein kinase catalytic subunit (Homo sapiens, UniProt P78527); assay: Inhibition of DNA-PK (unknown origin) using peptide substrate assessed as reduction in incorporation of radioactive 33p into substrate by liquid scintillation counting method
[10] = Terminal half life in Sprague-Dawley rat at 1 mg/kg, iv by RP-HPLC analysis; type: ADME, organism-based; conditions: in vivo, read-out: beta t1/2 (converted)
Rattus norvegicus [11] = assay: Dose normalized AUC in Sprague-Dawley rat at 1 mg/kg, iv by RP-HPLC analysis; type: ADME, organism-based; conditions: in vivo
Summary of the method: (§1)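 Single-dose PK in naive animals, with the compound given as the crystalline free base. Plasma exposure was expressed as AUC normalised to dose.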

[12] = Oral bioavailability in Sprague-Dawley rat at 3 mg/kg by RP-HPLC analysis; type: ADME, organism-based; conditions: in vivo
[13] = Tmax in Sprague-Dawley rat at 30 mg/kg, po by RP-HPLC analysis; type: ADME, organism-based; conditions: in vivo
[14] = Volume of distribution at steady state in Beagle dog at 0.1 mg/kg, iv by RP-HPLC analysis; type: ADME, organism-based, Canis lupus familiaris; conditions: in vivo, read-out: Vdss
[15] = Terminal half life in Beagle dog at 0.1 mg/kg, iv by RP-HPLC analysis; type: ADME, organism-based, Canis lupus familiaris; conditions: in vivo, read-out: beta t1/2 (converted)
[16] = Tmax in Beagle dog at 0.3 mg/kg, po by RP-HPLC analysis; type: ADME, organism-based, Canis lupus familiaris; conditions: in vivo
[17] = Clearance in cynomolgus monkey at 0.1 mg/kg, iv by RP-HPLC analysis; type: ADME, organism-based, Macaca fascicularis; conditions: in vivo
[18] = Volume of distribution at steady state in cynomolgus monkey at 0.1 mg/kg, iv by RP-HPLC analysis; type: ADME, organism-based, Macaca fascicularis; conditions: in vivo, read-out: Vdss
[19] = Terminal half life in cynomolgus monkey at 0.1 mg/kg, iv by RP-HPLC analysis; type: ADME, organism-based, Macaca fascicularis; conditions: in vivo, read-out: beta t1/2 (converted)
Cynomolgus monkey [20] = assay: Dose normalized AUC in cynomolgus monkey at 0.1 mg/kg, iv by RP-HPLC analysis; type: ADME, organism-based, Macaca fascicularis; conditions: in vivo
Cynomolgus monkey [21] = assay: Dose normalized AUC in cynomolgus monkey at 0.3 mg/kg, po by RP-HPLC analysis; type: ADME, organism-based, Macaca fascicularis; conditions: in vivo; summary of the method: as §1
Cynomolgus monkey [22] = assay: Dose normalized Cmax in cynomolgus monkey at 0.3 mg/kg, po by RP-HPLC analysis; type: ADME, organism-based, Macaca fascicularis; conditions: in vivo
[23] = Protein binding in dog plasma; type: ADME, cell-free, Canis lupus familiaris; conditions: read-out: PPB
[24] = Protein binding in Lewis rat plasma; type: ADME, cell-free; conditions: read-out: PPB (converted)
Rattus norvegicus [25] = assay: (§2) Antiarthritic activity in Lewis rat type-2 collagen-induced arthritis model assessed as reduction in IgG antibodies at 3 to 10 mg/kg, po bid administered prior to disease onset for 19 days starting from 5 days post type-2 collagen-induction measured post last dose by ELISA; type: functional, organism-based
Summary of the method: (§3)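 Rat collagen-induced arthritis, prophylactic regimen: dosing starts before disease onset, b.i.d. Readouts are anti-rat collagen antibodies, paw swelling, and histology (inflammatory cell infiltration, proteoglycan loss, joint erosion).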

Rattus norvegicus [26] = assay: as §2, with “proteoglycan loss” for “IgG antibodies”, “giemsa/safranin O staining based histopathological analysis” for “ELISA”; type: functional, organism-based; summary of the method: as §3
Rattus norvegicus [27] = assay: Antiarthritic activity in Lewis rat type-2 collagen-induced arthritis model assessed as reduction in IgG antibodies at 10 mg/kg, po bid administered after disease onset for 40 days starting from 14 days post type-2 collagen-induction measured on day 41 by ELISA; type: functional, organism-based
Summary of the method: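 Rat collagen-induced arthritis, therapeutic regimen: dosing begins once marked paw swelling is present, 10 mg/kg b.i.d.; readout is established anti-rat collagen autoantibody response.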

Mus musculus [28] = assay: Antiinflammatory activity in po dosed C57BL/6J mouse ozone-induced lung inflammation model assessed as reduction in neutrophil numbers in bronchoalveolar lavage pretreated for 1 hr followed by ozone exposure for 4 hrs and subsequent redosing measured after 24 hrs by Diff-quick staining based assay; type: functional
Summary of the method: (§4)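 Mouse ozone-induced lung inflammation. Inflammatory cells are counted in bronchoalveolar lavage (neutrophils, macrophages) across several doses. ED50 is derived from the dose–response.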

Mus musculus [29] = assay: Antiinflammatory activity in po dosed C57BL/6J mouse ozone-induced lung inflammation model assessed as reduction in macrophage numbers in bronchoalveolar lavage pretreated for 1 hr followed by ozone exposure for 4 hrs and subsequent redosing measured after 24 hrs by Diff-quick staining based assay; type: functional; summary of the method: as §4
Mus musculus [30] = assay: Effect on plasma leakage in C57BL/6J mouse ozone-induced lung inflammation model assessed as change in bronchoalveolar lavage serum albumin level at 10 to 100 mg/kg, po pretreated for 1 hr followed by ozone exposure for 4 hrs and subsequent redosing measured after 24 hrs by ELISA; type: functional, organism-based
Summary of the method: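 Mouse ozone-induced lung inflammation. Plasma leakage is measured as rise in serum albumin level in bronchoalveolar lavage fluid.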

Rattus norvegicus [31] = assay: Toxicity in Lewis rat type-2 collagen-induced arthritis model at 3 to 10 mg/kg, po bid; type: organism-based; conditions: in vivo
Summary of the method: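 Rat collagen-induced arthritis, dosed b.i.d. either prophylactically (before disease onset) or therapeutically (once paw swelling was evident). Tolerability was judged by overt signs of toxicity across the multi-dose study. Disease endpoints were anti-rat collagen antibodies, paw swelling, inflammatory cell infiltration, proteoglycan loss and joint erosion.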

[32] = Intrinsic clearance in rat liver microsomes assessed per mg protein; type: ADME, microsome; conditions: read-out: CLH
[33] = Equilibrium solubility of the compound at pH 6.8 by LC-MS/MS analysis; type: physicochemical; conditions: buffer
Summary of the method: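 High-throughput equilibrium solubility at pH 6.8, reported in mM.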

T1 sequence (P42336 whole entry, canonical isoform): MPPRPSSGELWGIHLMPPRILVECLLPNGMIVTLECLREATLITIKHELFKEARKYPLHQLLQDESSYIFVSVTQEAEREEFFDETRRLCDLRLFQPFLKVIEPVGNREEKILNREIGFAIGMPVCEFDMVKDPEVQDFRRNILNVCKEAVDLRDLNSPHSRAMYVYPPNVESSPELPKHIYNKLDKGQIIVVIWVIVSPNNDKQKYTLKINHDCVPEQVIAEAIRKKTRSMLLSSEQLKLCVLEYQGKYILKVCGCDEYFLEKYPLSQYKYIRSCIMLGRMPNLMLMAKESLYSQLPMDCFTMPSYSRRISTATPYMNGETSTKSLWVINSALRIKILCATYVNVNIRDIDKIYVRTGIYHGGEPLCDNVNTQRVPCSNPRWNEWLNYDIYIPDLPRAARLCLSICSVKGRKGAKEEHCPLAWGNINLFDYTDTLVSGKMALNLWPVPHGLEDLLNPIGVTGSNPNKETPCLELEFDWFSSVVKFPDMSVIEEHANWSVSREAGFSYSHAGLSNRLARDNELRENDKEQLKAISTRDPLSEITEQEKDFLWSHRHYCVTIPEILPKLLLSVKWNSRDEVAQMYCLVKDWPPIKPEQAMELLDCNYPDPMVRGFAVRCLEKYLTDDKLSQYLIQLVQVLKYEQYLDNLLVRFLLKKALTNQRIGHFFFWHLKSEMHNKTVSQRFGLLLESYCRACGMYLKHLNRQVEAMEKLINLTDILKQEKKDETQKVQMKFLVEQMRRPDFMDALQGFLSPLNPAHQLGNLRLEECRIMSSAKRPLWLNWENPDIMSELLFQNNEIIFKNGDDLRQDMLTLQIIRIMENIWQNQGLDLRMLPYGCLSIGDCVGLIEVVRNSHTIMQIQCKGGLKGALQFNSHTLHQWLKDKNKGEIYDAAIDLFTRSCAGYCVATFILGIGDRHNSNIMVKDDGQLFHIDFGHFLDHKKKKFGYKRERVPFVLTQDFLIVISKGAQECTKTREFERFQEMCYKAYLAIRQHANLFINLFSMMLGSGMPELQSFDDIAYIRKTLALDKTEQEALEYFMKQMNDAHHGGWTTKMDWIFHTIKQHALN
T2 sequence (P42338 whole entry, the tested form may be a part, canonical isoform): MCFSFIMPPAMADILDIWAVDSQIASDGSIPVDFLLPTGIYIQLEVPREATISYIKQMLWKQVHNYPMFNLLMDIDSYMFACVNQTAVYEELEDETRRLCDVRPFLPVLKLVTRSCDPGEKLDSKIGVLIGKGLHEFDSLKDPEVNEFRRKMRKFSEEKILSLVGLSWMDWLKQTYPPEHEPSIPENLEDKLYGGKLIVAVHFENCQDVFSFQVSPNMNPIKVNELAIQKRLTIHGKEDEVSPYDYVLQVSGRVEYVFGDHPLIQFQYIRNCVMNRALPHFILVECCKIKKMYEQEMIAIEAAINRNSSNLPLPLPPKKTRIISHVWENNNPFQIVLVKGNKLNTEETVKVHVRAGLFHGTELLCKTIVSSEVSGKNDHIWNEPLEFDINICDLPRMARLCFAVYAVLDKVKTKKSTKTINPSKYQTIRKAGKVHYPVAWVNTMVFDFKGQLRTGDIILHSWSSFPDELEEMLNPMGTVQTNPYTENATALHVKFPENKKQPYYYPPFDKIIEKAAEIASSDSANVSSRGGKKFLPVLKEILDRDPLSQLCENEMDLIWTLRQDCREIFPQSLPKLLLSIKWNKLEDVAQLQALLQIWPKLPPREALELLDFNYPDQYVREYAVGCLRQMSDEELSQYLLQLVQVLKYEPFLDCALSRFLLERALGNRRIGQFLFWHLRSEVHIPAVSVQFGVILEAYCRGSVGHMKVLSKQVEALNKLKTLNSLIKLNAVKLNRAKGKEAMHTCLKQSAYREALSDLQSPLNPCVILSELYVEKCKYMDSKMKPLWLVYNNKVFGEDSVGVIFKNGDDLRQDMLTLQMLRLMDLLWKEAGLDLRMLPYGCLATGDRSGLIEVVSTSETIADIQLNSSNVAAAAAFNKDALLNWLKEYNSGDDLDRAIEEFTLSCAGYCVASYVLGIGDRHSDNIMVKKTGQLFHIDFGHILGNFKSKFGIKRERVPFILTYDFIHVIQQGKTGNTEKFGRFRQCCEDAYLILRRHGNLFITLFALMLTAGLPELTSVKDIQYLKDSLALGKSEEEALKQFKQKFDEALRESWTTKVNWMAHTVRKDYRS
Chain of Phosphatidylinositol 3-kinase catalytic subunit type 3 (Q8NEB9 whole entry): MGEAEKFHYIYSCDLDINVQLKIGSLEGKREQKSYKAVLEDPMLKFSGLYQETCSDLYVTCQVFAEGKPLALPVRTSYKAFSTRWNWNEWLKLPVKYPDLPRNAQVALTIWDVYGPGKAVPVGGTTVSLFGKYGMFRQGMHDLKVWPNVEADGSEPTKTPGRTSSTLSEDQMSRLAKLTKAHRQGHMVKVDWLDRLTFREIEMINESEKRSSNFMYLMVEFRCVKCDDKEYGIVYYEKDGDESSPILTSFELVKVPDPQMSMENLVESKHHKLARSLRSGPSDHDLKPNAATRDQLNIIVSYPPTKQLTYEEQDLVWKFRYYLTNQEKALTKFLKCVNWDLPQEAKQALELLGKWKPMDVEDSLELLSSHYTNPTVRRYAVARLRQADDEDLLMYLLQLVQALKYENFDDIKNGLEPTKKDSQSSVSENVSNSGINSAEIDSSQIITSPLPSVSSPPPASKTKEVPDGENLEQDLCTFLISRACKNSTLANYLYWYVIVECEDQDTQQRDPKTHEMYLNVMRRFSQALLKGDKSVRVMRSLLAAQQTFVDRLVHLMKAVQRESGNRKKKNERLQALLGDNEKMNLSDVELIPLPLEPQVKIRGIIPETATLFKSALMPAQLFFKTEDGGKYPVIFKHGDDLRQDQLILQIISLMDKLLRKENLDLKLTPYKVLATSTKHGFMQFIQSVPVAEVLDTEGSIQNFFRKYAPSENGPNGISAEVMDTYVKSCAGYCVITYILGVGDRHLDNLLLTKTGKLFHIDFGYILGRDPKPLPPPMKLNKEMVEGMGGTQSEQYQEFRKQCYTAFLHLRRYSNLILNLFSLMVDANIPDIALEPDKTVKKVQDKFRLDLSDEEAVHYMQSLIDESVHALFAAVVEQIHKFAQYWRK
Chain of Phosphatidylinositol 4,5-bisphosphate 3-kinase catalytic subunit gamma isoform (Q9JHG7 whole entry, canonical isoform): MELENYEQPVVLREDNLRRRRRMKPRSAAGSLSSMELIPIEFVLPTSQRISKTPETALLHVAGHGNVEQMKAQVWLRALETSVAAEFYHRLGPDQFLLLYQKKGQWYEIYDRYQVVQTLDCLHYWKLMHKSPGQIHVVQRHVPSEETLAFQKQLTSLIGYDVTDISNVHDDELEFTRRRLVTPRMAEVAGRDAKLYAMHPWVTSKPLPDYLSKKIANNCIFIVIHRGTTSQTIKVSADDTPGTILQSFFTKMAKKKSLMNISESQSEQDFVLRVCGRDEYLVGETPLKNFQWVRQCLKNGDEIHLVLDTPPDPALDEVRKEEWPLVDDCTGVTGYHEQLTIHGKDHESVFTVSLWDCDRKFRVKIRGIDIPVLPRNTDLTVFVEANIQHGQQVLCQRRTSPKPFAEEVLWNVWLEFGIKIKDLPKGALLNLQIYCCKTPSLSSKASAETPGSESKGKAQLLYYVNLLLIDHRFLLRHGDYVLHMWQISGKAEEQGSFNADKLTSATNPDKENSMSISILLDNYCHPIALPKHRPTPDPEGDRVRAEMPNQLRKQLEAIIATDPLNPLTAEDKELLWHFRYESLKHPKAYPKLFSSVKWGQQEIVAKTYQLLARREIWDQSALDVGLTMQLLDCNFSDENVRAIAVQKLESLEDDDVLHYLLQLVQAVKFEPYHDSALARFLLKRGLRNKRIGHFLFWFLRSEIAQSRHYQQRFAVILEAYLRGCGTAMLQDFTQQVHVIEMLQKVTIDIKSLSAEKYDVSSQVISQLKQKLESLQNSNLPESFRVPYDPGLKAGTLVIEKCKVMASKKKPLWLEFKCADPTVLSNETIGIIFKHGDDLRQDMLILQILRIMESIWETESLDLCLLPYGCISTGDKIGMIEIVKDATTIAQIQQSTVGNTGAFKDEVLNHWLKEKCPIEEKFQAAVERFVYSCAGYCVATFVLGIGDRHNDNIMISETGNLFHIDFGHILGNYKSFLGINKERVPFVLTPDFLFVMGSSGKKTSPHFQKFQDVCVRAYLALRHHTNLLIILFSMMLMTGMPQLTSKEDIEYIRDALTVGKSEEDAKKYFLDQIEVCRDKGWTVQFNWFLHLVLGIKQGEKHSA

For `CCC(=O)N1CC[C@H](Nc2ncnc3c2CN(c2cnc(OC)c(C(F)(F)F)c2)CC3)C1` [LENIOLISIB], the IC50 [1] was 7800 nM, the IC50 [2] was over 9100 nM and the Activity (Mus musculus [3]) was “Non-Toxic”. The IC50 [4] was 244 nM, the IC50 [5] was 424 nM and the IC50 [6] was 1670 nM. It also gave an IC50 [7] of 2250 nM, an IC50 (Cynomolgus monkey [8]) of 84 to 140 nM and an IC50 [9] of 880 nM. It also gave a half-life [10] of 108 min, an AUC/dose (Rattus norvegicus [11]) of 1355 nM·h and a bioavailability [12] of 86%. For the same molecule, the Tmax [13] was under 15 min, the Vd [14] was 0.3 L/kg and the half-life [15] was 90 min. For the same molecule, the Tmax [16] was 42 min, the clearance [17] was 17 mL/min/kg and the Vd [18] was 0.6 L/kg. It also gave a half-life [19] of 42 min, an AUC/dose (Cynomolgus monkey [20]) of 2250 nM·h and an AUC/dose (Cynomolgus monkey [21]) of 297 nM·h. For the same molecule, the Cmax/dose (Cynomolgus monkey [22]) was 213 nM, the fraction unbound [23] was under 0.01 and the fraction unbound [24] was 0.06. The Activity (Rattus norvegicus [25]) was “Active”, the Activity (Rattus norvegicus [26]) was “Active” and the Activity (Rattus norvegicus [27]) was “Active”. The Activity (Mus musculus [28]) was “Dose-dependent effect”, the ED50 (Mus musculus [28]) was 16 mg/kg and the Activity (Mus musculus [29]) was “Dose-dependent effect”. The ED50 (Mus musculus [29]) was 40 mg/kg, the Activity (Mus musculus [30]) was “inactive” and the Activity (Rattus norvegicus [31]) was “Non-Toxic”. The microsomal CLint [32] was 55 µL/min/mg and the solubility thermodynamic [33] was 320 µM (≈ 144 µg/mL).
